Source: ChEMBL document CHEMBL3797091, “Part 2. Notch-sparing γ-secretase inhibitors: The study of novel γ-amino naphthyl alcohols” (Bioorg Med Chem Lett, 2016)
Converted amounts (≈) assume the structure as drawn. The source made the active and inactive calls. The calls are words filed in the database; no cut-off is given here.

Experiments:
[1] = biological target: T1, Gamma-secretase (Homo sapiens) (UniProt Q96BI3+Q9NZ42+Q8WW43+P49768+Q92542+P49810); assay: Inhibition of human gamma secretase mediated amyloid beta (1 to 40) production expressed in CHO cells at 100 uM using APP based Flag-C-100 as substrate after 4 hrs by ELISA; format: cell-based
Summary of the method: (§1)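 Enzyme: γ-secretase complex purified from CHO cells stably overexpressing all four human components. Substrate: recombinant APP-based C-100 FLAG. Reaction in 0.2% CHAPSO/HEPES, pH 7.5, at 37°C for 4 h, with compounds in DMSO (1% DMSO final). Stopped with 0.5% SDS. Aβ40 measured by commercial ELISA.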

[2] = biological target: T1, Gamma-secretase (Homo sapiens); assay: Inhibition of human gamma secretase mediated notch 1 processing by Western blot analysis; format: protein-complex assay
[3] = biological target: T1, Gamma-secretase (Homo sapiens); assay: Inhibition of gamma secretase (unknown origin)-mediated amyloid beta (1 to 42) production at 30 uM by cell based assay
[4] = biological target: T1, Gamma-secretase (Homo sapiens); assay: Inhibition of human gamma secretase mediated amyloid beta (1 to 40) production expressed in CHO cells at 50 uM using APP based Flag-C-100 as substrate after 4 hrs by ELISA; format: cell-based; summary of the method: as §1
[5] = biological target: T1, Gamma-secretase (Homo sapiens); assay: Inhibition of gamma secretase (unknown origin)-mediated amyloid beta (1 to 42) production at 100 uM by cell based assay
[6] = biological target: T1, Gamma-secretase (Homo sapiens); assay: Inhibition of human gamma secretase mediated amyloid beta 42 production expressed in CHO cells at 100 uM using APP based Flag-C-100 as substrate after 4 hrs by ELISA; format: cell-based
[7] = Permeability of the compound across apical to basolateral side; format: ADME; settings: not told; read-out: permeability
[8] = Plasma protein binding in human; format: ADME, cell-free; settings: read-out: PPB (converted)
[9] = Lipophilicity, log D of the compound; format: physicochemical; settings: octanol/water
[10] = Metabolic stability in human liver microsomes assessed as parent compound remaining after 60 mins; format: ADME; settings: read-out: Stability
Gamma-secretase = assay: Inhibition of gamma secretase (unknown origin)-mediated notch processing by cell based assay; design: species or system Homo sapiens
[11] = Metabolic stability in rat liver microsomes assessed as parent compound remaining after 60 mins; format: ADME; settings: read-out: Stability
[12] = Solubility of compound in PBS buffer at pH 7.4; format: physicochemical
[13] = biological target: T1, Gamma-secretase (Homo sapiens); assay: Inhibition of gamma secretase (unknown origin)-mediated amyloid beta (1 to 40) production at 100 uM by cell based assay

Row | SMILES | inhibition [1] [%] | inhibition [2] | further results
1 | CCC(CC)(CN(Cc1ccc(F)c(F)c1)C(C)C)C(O)c1ccc2ccccc2c1 (racemic) | 69 | inactive | 
2 | CC(C)N(Cc1ccccc1)CC(C)(C)C(O)c1ccc2ccccc2c1 (racemic) | 72 | inactive | 
3 | OC(CCN(Cc1ccccc1)Cc1ccccc1)c1ccc2ccccc2c1 (racemic) | 32 |  | 
4 | COc1ccc(N2CCN(CCC(O)c3ccc4ccccc4c3)CC2)cc1 (racemic) | 0 |  | 
5 | OC(CCN1CCN(c2ccccc2)CC1)c1ccc2ccccc2c1 (racemic) | 0 | inactive | 
6 | CCC(CC)(CN(Cc1ccccc1)C(C)C)C(=O)c1ccc2ccccc2c1 |  |  | inhibition [4]: 40%
7 | OC(CCN(Cc1ccccc1)C1CC1)c1ccc2ccccc2c1 (racemic) | 36 |  | 
8 | CC(C)(C)N(CCC(O)c1ccc2ccccc2c1)Cc1ccccc1 (racemic) | 0 |  | 
9 | OC(CCN1CCN(Cc2ccccc2)CC1)c1ccc2ccccc2c1 (racemic) | 15 | inactive | 
10 | CCC(CC)(CN(Cc1ccc(Cl)c(Cl)c1)C(C)C)C(O)c1ccc2ccccc2c1 (racemic) | 59 | inactive | 
11 | OC(CCN1CCN(c2cccc(C(F)(F)F)c2)CC1)c1ccc2ccccc2c1 (racemic) | 38 | inactive | inhibition [6]: 14%
12 | COc1cc(CN(CCC(O)c2ccc3ccccc3c2)C(C)C)cc(OC)c1 (racemic) | 17 | inactive | 
13 | OC(CCN1CCN(c2ccc(F)cc2)CC1)c1ccc2ccccc2c1 (racemic) | 61 | inactive | 
14 | CCN(CCC(O)c1ccc2ccccc2c1)Cc1ccccc1 (racemic) | 15 |  | 
15 | CC(C)CN(CCC(O)c1ccc2ccccc2c1)Cc1ccccc1 (racemic) | 0 |  | 
16 | CN(CCC(O)c1ccc2ccccc2c1)Cc1ccccc1 (racemic) | 15 | inactive | 
17 | CC(C)N(Cc1ccccc1)CC(O)c1ccc2ccccc2c1 (racemic) | 0 | Active | 
18 | CCC(CC)(CN(Cc1ccccc1)C(C)C)C(O)c1ccc2ccccc2c1 (racemic) | 82 | inactive | inhibition [5]: 100%; inhibition [13]: 80%; IC50 (Gamma-secretase): > 75 µM
19 | CCC(CC)N(Cc1ccc(C(=O)O)cc1)S(=O)(=O)c1ccc(Cl)cc1 |  |  | IC50 (Gamma-secretase): 10 µM
20 | CC(C)N(CCC(O)c1ccc2ccccc2c1)c1ccccc1 (racemic) | 68 | Active | 

Further lines, with some results ahead:

Row | inhibition [1] [%] | inhibition [2] | SMILES | further results
21 | 0 |  | CC(C)N(CCC(O)c1ccc2c(c1)OCO2)Cc1ccccc1 (racemic) | 
22 | 46 | inactive | CC(C)N(CCC(O)c1cccc2ccccc12)Cc1ccccc1 (racemic) | 
23 | 18 | Active | CC(C)N(CCCC(O)c1ccc2ccccc2c1)Cc1ccccc1 (racemic) | 
24 | 7 |  | CC(C)N(CCC(O)c1ccc2ccccc2c1)Cc1cccc(C#N)c1 (racemic) | 
25 | 10 | Active | CC(C)N(CCC(O)c1ccccc1)Cc1ccccc1 (racemic) | 
26 | 15 | Active | CC(C)N(CCC(O)c1cc(C(F)(F)F)cc(C(F)(F)F)c1)Cc1ccccc1 (racemic) | inhibition [3]: 81%
27 | 30 | inactive | CC(C)N(CCC(O)c1cccc(Oc2ccccc2)c1)Cc1ccccc1 (racemic) | 
28 | 64 | inactive | CC(C)N(CCC(O)c1ccc2ccccc2c1)Cc1ccc(F)c(F)c1 (racemic) | inhibition [5]: 23%
29 | 60 | inactive | CC(C)N(CCC(O)c1ccc2ccccc2c1)Cc1ccc(Cl)c(Cl)c1 (racemic) | 
30 | 0 |  | CC(C)N(CCC(O)c1ccc(OC2CCCCO2)cc1)Cc1ccccc1 (racemic) | 
31 | 0 |  | CC(C)N(CCC(O)c1cc2ccccc2o1)Cc1ccccc1 (racemic) | 
32 | 51 | inactive | COC(CCN(Cc1ccccc1)C(C)C)c1ccc2ccccc2c1 (racemic) | 
33 | 30 | Active | CC(C)N(CCC(O)c1cc(F)cc(Cl)c1)Cc1ccccc1 (racemic) | 
34 | 54 | Active | CC(C)N(CCC(O)c1ccc2ccccc2c1)Cc1cc(F)cc(F)c1 (racemic) | 
35 | 81 | inactive | CC(C)N(CCC(O)c1ccc2ccccc2c1)Cc1ccccc1 (racemic) | inhibition [6]: 67%; inhibition [3]: 45%; Papp A→B [7]: 18.4 ×10⁻⁶ cm/s; fraction unbound [8]: 0.1; logD [9]: 3.4; remaining at 1 h [10]: 1%; IC50 (Gamma-secretase): > 100 µM; remaining at 1 h [11]: 0%; solubility [12]: 98 µM (≈ 32.7 µg/mL)
36 | 55 | inactive | COc1ccc(CN(CCC(O)c2ccc3ccccc3c2)C(C)C)cc1 (racemic) | 
37 | 29 | Active | Cc1ccc(C(O)CCN(Cc2ccccc2)C(C)C)cc1F (racemic) | 
38 | 72 | Active | CC(C)N(CCC(O)c1ccc(C(C)(C)C)cc1)Cc1ccccc1 (racemic) | inhibition [3]: 14%
39 | 38 |  | CC(C)N(CCC(O)c1ccc2ccccc2c1)Cc1ccc(F)c(Cl)c1 (racemic) | 
40 | 24 | inactive | CC(C)N(CCC(O)c1ccc(Oc2ccccc2)cc1)Cc1ccccc1 (racemic) | 
41 | 31 | inactive | CC(C)N(CCC(O)c1ccc(OCc2ccccc2)cc1)Cc1ccccc1 (racemic) | 
42 | 19 |  | CC(C)N(CCC(O)c1ccc2ccccc2c1)Cc1ccc(C#N)cc1 (racemic) | 
